The source of these data is ChEMBL document CHEMBL1141609, “Combinatorial synthesis of anilinoanthraquinone derivatives and evaluation as non-nucleotide-derived P2Y2 receptor antagonists” (Bioorg Med Chem Lett, 2008).

For experiment [1], the target named is P2Y purinoceptor 2 (Homo sapiens, UniProt P41231). Nature of the experiment: Antagonist activity at human recombinant P2Y2 receptor in 1321N1 cells assessed as inhibition of UTP-induced calcium mobilization. Type of experiment: functional, cell-based. The procedure, abridged:
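Human P2Y2 receptor recombinantly expressed in 1321N1 astrocytoma cells. Calcium mobilization evoked by 1 uM UTP (ca. 50-80% of maximal effect) was read with the fluorescent Ca2+ dye Fura-2 on a fluorescence plate reader. IC50 was taken from inhibition of the UTP response.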
On the technique in general: A change in cytosolic calcium serves as a functional read-out for many receptors and channels.

Experiment [2] concerns the target P2Y purinoceptor 2 (Mus musculus, UniProt P35383). Description: Antagonist activity at mouse P2Y2 receptor in mouse NG108-15 cells assessed as inhibition of UTP-induced calcium mobilization. In kind it is functional, cell-based. The procedure, abridged: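 Mouse P2Y2 receptor natively expressed in NG108-15 neuroblastoma x glioma hybrid cells. Calcium mobilization evoked by 3 uM UTP (ca. 50-80% of maximal effect) was read with the fluorescent Ca2+ dye Fura-2 on a fluorescence plate reader. IC50 was taken from inhibition of the UTP response.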

A further experiment deals with P2Y purinoceptor 4 (Homo sapiens, UniProt P51582). Nature of the experiment: Antagonist activity at human P2Y4 receptor. In kind it is functional.
The next experiment concerns the target P2Y purinoceptor 6 (Rattus norvegicus, UniProt Q63371). Description: Antagonist activity at rat P2Y6 receptor. Type of experiment: functional.
The target in the next experiment is T1, 5'-nucleotidase (Rattus norvegicus, UniProt P21588).
T1 sequence (P21588 whole entry): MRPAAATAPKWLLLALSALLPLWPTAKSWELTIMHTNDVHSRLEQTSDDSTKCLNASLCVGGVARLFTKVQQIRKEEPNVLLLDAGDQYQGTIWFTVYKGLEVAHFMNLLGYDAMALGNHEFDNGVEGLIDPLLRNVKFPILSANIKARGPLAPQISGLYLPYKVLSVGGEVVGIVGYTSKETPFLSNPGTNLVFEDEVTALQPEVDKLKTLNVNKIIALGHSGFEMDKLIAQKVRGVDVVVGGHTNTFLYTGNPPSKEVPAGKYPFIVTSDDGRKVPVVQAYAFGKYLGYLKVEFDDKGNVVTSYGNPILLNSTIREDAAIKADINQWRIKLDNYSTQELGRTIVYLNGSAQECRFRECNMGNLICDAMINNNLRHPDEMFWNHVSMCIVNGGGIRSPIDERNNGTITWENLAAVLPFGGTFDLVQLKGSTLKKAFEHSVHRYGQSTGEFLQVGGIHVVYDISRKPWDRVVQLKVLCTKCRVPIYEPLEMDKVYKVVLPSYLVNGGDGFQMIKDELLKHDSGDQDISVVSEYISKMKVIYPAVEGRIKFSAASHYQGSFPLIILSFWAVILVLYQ
Description: Inhibition of rat ecto-5'-nucleotidase.

For experiment [3], the target named is T2, Ectonucleoside triphosphate diphosphohydrolase 1 (Rattus norvegicus, UniProt P97687).
T2 sequence (P97687 whole entry): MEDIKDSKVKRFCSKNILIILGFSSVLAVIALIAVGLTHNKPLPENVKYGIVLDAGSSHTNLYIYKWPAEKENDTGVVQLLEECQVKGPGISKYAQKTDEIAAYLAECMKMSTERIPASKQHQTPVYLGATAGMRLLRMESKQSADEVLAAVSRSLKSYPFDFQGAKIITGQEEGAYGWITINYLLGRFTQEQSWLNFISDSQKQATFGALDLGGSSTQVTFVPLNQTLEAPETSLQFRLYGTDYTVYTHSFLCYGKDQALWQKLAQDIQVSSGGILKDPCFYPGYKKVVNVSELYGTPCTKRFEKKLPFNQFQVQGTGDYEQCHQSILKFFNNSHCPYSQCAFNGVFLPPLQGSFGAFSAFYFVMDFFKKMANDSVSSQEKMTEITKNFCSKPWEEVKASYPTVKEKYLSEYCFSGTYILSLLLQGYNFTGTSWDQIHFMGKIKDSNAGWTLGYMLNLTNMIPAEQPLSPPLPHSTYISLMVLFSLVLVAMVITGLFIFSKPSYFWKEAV
Description: Inhibition of rat NTPDase 1.

SMILES strings stand for the structures.

Chain of P2Y purinoceptor 2 (Mus musculus, UniProt P35383) (P35383 whole entry): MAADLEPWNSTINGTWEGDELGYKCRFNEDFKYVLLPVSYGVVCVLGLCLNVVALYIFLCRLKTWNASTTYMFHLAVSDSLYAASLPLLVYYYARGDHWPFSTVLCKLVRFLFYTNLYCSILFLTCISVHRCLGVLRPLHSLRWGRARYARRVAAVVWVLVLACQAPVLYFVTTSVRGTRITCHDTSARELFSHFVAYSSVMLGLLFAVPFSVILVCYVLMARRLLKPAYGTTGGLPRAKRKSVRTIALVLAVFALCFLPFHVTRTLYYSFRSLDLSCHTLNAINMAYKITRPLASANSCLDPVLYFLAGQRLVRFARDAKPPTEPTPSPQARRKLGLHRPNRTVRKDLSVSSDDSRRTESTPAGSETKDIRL
Chain of P2Y purinoceptor 2 (Homo sapiens, UniProt P41231) (P41231 whole entry): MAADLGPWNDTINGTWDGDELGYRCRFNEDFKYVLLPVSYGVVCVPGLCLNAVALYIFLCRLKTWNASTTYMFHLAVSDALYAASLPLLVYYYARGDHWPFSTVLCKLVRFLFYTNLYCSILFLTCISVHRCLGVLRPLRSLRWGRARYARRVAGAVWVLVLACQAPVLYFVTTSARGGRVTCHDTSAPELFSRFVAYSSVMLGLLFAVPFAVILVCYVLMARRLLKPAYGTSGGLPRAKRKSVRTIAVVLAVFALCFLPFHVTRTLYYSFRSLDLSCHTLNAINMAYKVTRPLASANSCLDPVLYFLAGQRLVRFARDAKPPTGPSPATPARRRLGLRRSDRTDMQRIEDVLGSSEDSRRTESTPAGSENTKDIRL
Chain of P2Y purinoceptor 4 (P51582 whole entry): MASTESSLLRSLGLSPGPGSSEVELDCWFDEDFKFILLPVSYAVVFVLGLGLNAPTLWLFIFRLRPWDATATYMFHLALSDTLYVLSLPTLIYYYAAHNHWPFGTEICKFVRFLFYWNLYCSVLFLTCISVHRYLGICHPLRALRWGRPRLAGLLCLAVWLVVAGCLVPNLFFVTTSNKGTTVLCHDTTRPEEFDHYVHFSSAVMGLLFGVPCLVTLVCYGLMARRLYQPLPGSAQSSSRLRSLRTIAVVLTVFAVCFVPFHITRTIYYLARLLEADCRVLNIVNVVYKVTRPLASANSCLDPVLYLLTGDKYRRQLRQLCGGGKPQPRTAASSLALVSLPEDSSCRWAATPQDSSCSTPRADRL
Chain of P2Y purinoceptor 6 (Q63371 whole entry): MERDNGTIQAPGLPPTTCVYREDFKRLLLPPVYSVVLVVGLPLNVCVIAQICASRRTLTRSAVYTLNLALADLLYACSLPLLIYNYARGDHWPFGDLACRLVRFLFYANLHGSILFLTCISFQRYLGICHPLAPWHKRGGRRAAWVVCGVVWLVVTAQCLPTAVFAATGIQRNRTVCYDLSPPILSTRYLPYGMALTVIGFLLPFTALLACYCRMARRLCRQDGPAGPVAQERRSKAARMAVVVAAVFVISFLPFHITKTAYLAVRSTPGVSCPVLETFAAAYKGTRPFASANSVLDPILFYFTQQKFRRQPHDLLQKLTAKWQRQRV

A word on the IC50: it is the concentration at which inhibition is half-maximal. In the case of `Cc1ccc(Nc2cc(S(=O)(=O)O)c(N)c3c2C(=O)c2ccccc2C3=O)c(C)c1`, the IC50 at P2Y purinoceptor 2 [1] was found to be 5.43 µM; on P2Y purinoceptor 2 [2], 9 µM.

With `Cc1ccc(C)c(Nc2cc(S(=O)(=O)O)c(N)c3c2C(=O)c2ccccc2C3=O)c1`, the IC50 amounted to 30.3 µM on P2Y purinoceptor 2 [1] and 17 µM on P2Y purinoceptor 2 [2].

Turning to `Cc1ccccc1Nc1cc(S(=O)(=O)O)c(N)c2c1C(=O)c1ccccc1C2=O`, the IC50 came to 16.2 µM on P2Y purinoceptor 2 [1] and 10 µM on P2Y purinoceptor 2 [2].

As usually defined, the Ki is the equilibrium dissociation constant of an inhibitor or competing ligand from its target. A high value points to a looser hold on the target. On to `COc1ccccc1Nc1cc(S(=O)(=O)O)c(N)c2c1C(=O)c1ccccc1C2=O`, for which the IC50 against P2Y purinoceptor 4 is 50 µM; on P2Y purinoceptor 6, more than 100 µM; at P2Y purinoceptor 2 [1], 9.82 µM; at P2Y purinoceptor 2 [2], 9 µM. The Ki (on 5'-nucleotidase; in experiment [3]) was more than 100 µM throughout.

As for `Nc1c(S(=O)(=O)O)cc(Nc2cccc(Cl)c2)c2c1C(=O)c1ccccc1C2=O`, the IC50 on P2Y purinoceptor 2 [1] was more than 30 µM; at P2Y purinoceptor 2 [2], more than 100 µM.

Regarding `Nc1c(S(=O)(=O)O)cc(Nc2ccc(Cl)cc2)c2c1C(=O)c1ccccc1C2=O`, at P2Y purinoceptor 2 [1], the IC50 is 5.31 µM.

For `CC(=O)Nc1ccc(Nc2cc(S(=O)(=O)O)c(N)c3c2C(=O)c2ccccc2C3=O)cc1`, the values for the IC50 at P2Y purinoceptor 2 [1] and at P2Y purinoceptor 2 [2] were 5.81 µM and 12 µM, respectively.

As to `CC(=O)c1ccc(Nc2cc(S(=O)(=O)O)c(N)c3c2C(=O)c2ccccc2C3=O)cc1`, on P2Y purinoceptor 2 [2], the IC50 was more than 100 µM.

For the molecule `CCOc1ccc(Nc2cc(S(=O)(=O)O)c(N)c3c2C(=O)c2ccccc2C3=O)cc1`, the IC50 is 11.5 µM at P2Y purinoceptor 2 [1] and 9 µM at P2Y purinoceptor 2 [2].

Consider `COc1ccc(Nc2cc(S(=O)(=O)O)c(N)c3c2C(=O)c2ccccc2C3=O)cc1`, for which the IC50 at P2Y purinoceptor 2 [1] came out at 11.5 µM; on P2Y purinoceptor 2 [2], 17 µM.

Regarding `Nc1c(S(=O)(=O)O)cc(Nc2ccc(Nc3ccccc3)cc2)c2c1C(=O)c1ccccc1C2=O`, on P2Y purinoceptor 2 [1], the IC50 turned out to be 3.93 µM.

With `CCc1ccccc1Nc1cc(S(=O)(=O)O)c(N)c2c1C(=O)c1ccccc1C2=O`, the IC50 on P2Y purinoceptor 2 [1] turned out to be 9.26 µM; on P2Y purinoceptor 2 [2], 24 µM.

Turning to `Cc1cccc(Nc2cc(S(=O)(=O)O)c(N)c3c2C(=O)c2ccccc2C3=O)c1C`, the IC50 turned out to be 7.95 µM at P2Y purinoceptor 2 [1] and 14 µM at P2Y purinoceptor 2 [2].

On to `CCOc1ccccc1Nc1cc(S(=O)(=O)O)c(N)c2c1C(=O)c1ccccc1C2=O`, for which the IC50 at P2Y purinoceptor 2 [1] was 15 µM; on P2Y purinoceptor 2 [2], 17 µM.

In the case of `Cc1ccc(Nc2cc(S(=O)(=O)O)c(N)c3c2C(=O)c2ccccc2C3=O)cc1`, the IC50 is 24.9 µM at P2Y purinoceptor 2 [1] and 27 µM on P2Y purinoceptor 2 [2].

As for `Nc1c(S(=O)(=O)O)cc(Nc2cccc([N+](=O)[O-])c2)c2c1C(=O)c1ccccc1C2=O`, at P2Y purinoceptor 2 [2], the IC50 is more than 100 µM.

In the case of `Cc1cccc(Nc2cc(S(=O)(=O)O)c(N)c3c2C(=O)c2ccccc2C3=O)c1`, the values for the IC50 at P2Y purinoceptor 2 [1] and on P2Y purinoceptor 2 [2] were 3.04 µM and 22 µM, respectively.

With `Nc1c(S(=O)(=O)O)cc(Br)c2c1C(=O)c1ccccc1C2=O` [BROMAMINIC ACID], the IC50 on P2Y purinoceptor 2 [2] is more than 100 µM.

Turning to `Nc1c(S(=O)(=O)O)cc(Nc2ccc(Nc3nc(Cl)nc(Nc4cccc(S(=O)(=O)O)c4)n3)c(S(=O)(=O)O)c2)c2c1C(=O)c1ccccc1C2=O` [RB 2], the results for the IC50 on P2Y purinoceptor 2 [1] and at P2Y purinoceptor 2 [2] were 1.85 µM and 5 µM, respectively.
